Here are results for 6 molecules from ChEMBL document CHEMBL1123579, “Synthesis and evaluation of mono-, di-, and trifluoroethenyl-GABA derivatives as GABA-T inhibitors” (J Med Chem, 1987).

In general, pKa refers to the pH at which an ionisable group is half protonated. A higher pKa goes with a group that holds its proton tightly.

Data set [1] deals with Mus musculus. Briefly: In vivo brain GABA-T activity was measured in mice 6 hour after intraperitoneal administration at a dose of 1.9 mM / kg. The class given is functional. Summed up:
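Male Swiss Albino mice (20–25 g) received drug ip as aqueous solution and were decapitated 6 h later. Half-brain was frozen, then homogenized in 9 volumes of 10 mM KH2PO4 pH 6.8 with 0.1 mM pyridoxal phosphate, 1 mM EDTA, 0.1 mM glutathione, 0.13% Triton X-100 and 20% glycerol for GABA-T activity. Mean ± SEM, n = 5; control n = 15; Student's t test.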

Data set [2] has as its system Mus musculus. Briefly: Brain GABA level was measured in mice 6 hour after intraperitoneal administration at a dose of 1.9 mM/ kg. The class given is functional. The method in brief: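 Male Swiss Albino mice (20–25 g), housed five per cage with free food and water on a 12-h light cycle, received drug ip as aqueous solution and were decapitated 6 h later. Half-brain homogenized in 10 mL 0.2 N HClO4, and supernatant GABA measured on an automatic amino acid analyzer. Mean ± SEM of five animals; control n = 15 pooled across days; Student's t test.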

A short description of data set [3]: Dissociation constant pKa was reported. The data set is classed as physicochemical.
Data set [4] relates to Mus musculus. In words: Brain GABA level was measured in mice 6 hour after intraperitoneal administration at a dose of 3.8 mM/ kg. The class given is functional. Summed up: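 Male Swiss Albino mice (20–25 g), housed five per cage under a 12-h light-dark cycle, were given drug ip as an aqueous solution. They were decapitated 6 h later and brains split sagittally and frozen. Half-brain was homogenized in 10 mL 0.2 N HClO4, and supernatant GABA was measured by automatic amino acid analyzer. Values are mean ± SEM of five animals (controls: 15, different days); Student's t test.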

Data set [5] deals with Mus musculus. In words: In vivo brain GABA-T activity was measured in mice 6 hour after intraperitoneal administration at a dose of 3.8 mM / kg. The data set is classed as functional. Summed up:
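Male Swiss Albino mice (20–25 g) got an ip aqueous dose and were decapitated 6 h later. Brains were split sagittally and frozen. Half-brain was homogenized in 9 volumes of 10 mM KH2PO4 pH 6.8 with 0.1 mM pyridoxal phosphate, 1 mM EDTA, 0.1 mM glutathione, 0.13% Triton X-100 and 20% glycerol for GABA-T activity. Values are mean ± SEM, n = 5 (controls 15); Student's t test.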

Take `C=C(F)C(N)CCC(=O)O` (stereo unspecified): the Activity in data set [1] worked out at 59.7 mM/h; in data set [2], 3.6 µM/g. This molecule also had a pKa in data set [3] of 8.32.
The like results for `NC(/C=C\F)CCC(=O)O` (stereo unspecified) were, in that order, 38.3 mM/h, 9.8 µM/g and 9.35.
For `C#CC(N)CCC(=O)O` (stereo unspecified), in data set [3], the pKa was 8.2.
`C=CC(N)CCC(=O)O` (stereo unspecified) [VIGABATRIN]: the Activity in data set [1] came out at 29.3 mM/h; in data set [2] it was 9.1 µM/g. The same molecule yielded a pKa in data set [3] of 9.5.
Consider `NC(C=C(F)F)CCC(=O)O` (stereo unspecified), for which the Activity in data set [1] amounted to 42.4 mM/h; in data set [2] it was 2.8 µM/g. Moreover, the pKa in data set [3] turned out to be 9.32.
For `NC(CCC(=O)O)C(F)=C(F)F` (stereo unspecified), the Activity in data set [4] amounted to 2.7 µM/g; in data set [5] it was 69.4 mM/h. In data set [3], this molecule came in with a pKa of 7.87.
